Source: article PMC3139720 (Proteins, 2011)
Where “and” joins values, the source holds several entries; their conditions need not be identical. Equal entries are not always repeated. Where two headings read alike, the source gives them in different places. Marks after values point to notes of the source that are not given here.

Experiments:
[1] = Practical properties of thiol-reactive probes; format: physicochemical; details: data not shown
[2] = reaction of ABD with L-GSH; for Ea/R: Arrhenius fit
physchem = details: apparent pKa of L-GSH
[3] = fQCR: ABD labeling of a single buried cysteine over a temperature gradient; format: physicochemical
In short: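 Purified single-buried-cysteine variant at 5-10 μM in 25 mM potassium phosphate, 100 mM KCl, pH 7, with TCEP. Final ABD at least 10-fold over protein. Parallel reactions run across a gradient thermocycler and quenched after fixed Δt by rapid cooling or acid. Fluorescence relative to RFUmax (400-2000 μM ABD) gives fractional labeling. Probe-concentration slices test EX2. ΔCp fixed at 3.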

[4] = Thermal unfolding monitored by circular dichroism at 222 nm; format: physicochemical; details: pH 7, CD signal at 222 nm, fit of Eq. 1
In short: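 His-tagged variants, Ni-affinity purified and buffer-exchanged. Protein at 3 μM in 25 mM potassium phosphate, 100 mM KCl, pH 7. CD signal at 222 nm recorded as a function of temperature. Apparent Tm obtained by fitting Eq. 1.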

[5] = fQCR ligand binding: RBP.A188C in absence and presence of D-ribose; details: for Δ^apoGU: absence of ligand; for Tm / ΔHm: free energy profile; for Kd: ligand ribose, from ΔΔGU (Eq. 17)
In short: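 RBP.A188C at 5 μM with 400 μM ABD and 50 μM TCEP (final) in 25 mM potassium phosphate, 100 mM KCl, pH 7, without or with 20 μM ligand. Samples incubated 10 min across a gradient thermocycler, then fluorescence read at 30°C (ex 405, em 465 nm). Fractional labeling converted to free-energy profiles. KD derived versus temperature and free ligand concentration via Eq. 17.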

[6] = Δt 300 s, [ABD] 500 μM, PHERAstar FS microplate reader (Fig. 7)
[7] = absence of ribose (Fig. 6B inset)
[8] = presence of 20 μM ribose (Fig. 6B inset)

CCN(CC)c1ccc2c(C)c(-c3ccc(N4C(=O)C=CC4=O)cc3)c(=O)oc2c1 [CPM, N-[4-(7-diethylamino-4-methyl-3-coumarinyl)phenyl]maleimide]
solubility [1]: limited
spontaneous hydrolysis [1]: high rate of spontaneous hydrolysis that is strongly temperature dependent

NS(=O)(=O)c1ccc(F)c2nonc12 [ABD, 4-(aminosulfonyl)-7-fluoro-2,1,3-benzoxadiazole]
lnA, average value and standard error ([2]; over pH 6-8.5): 27.3 ± 0.3
Ea/R ([2]; pH 6 (by order of symbols)): -9300 ± 200 K
Ea/R ([2]; pH 7 (by order of symbols)): -8300 ± 200 K
Ea/R ([2]; pH 8 (by order of symbols)): -7800 ± 200 K
Ea/R ([2]; pH 8.5 (by order of symbols)): -7400 ± 200 K

N[C@@H](CCC(=O)N[C@@H](CS)C(=O)NCC(=O)O)C(=O)O [L-GSH, reduced glutathione]
pKa (physchem): 8.03 ± 0.01

B1: RBP.L61C: E. coli ribose-binding protein variant engineered to contain a single, buried cysteine (L61C), C-terminal … tag (protein, UniProt P02925 26-296, looked up, variant L61C)
Ribose import binding protein …: KDTIALVVSTLNNPFFVSLKDGAQKEADKLGYNLVVLDSQNNPAKELANVQDLTVRGTKICLINPTDSDAVGNAVKMANQANIPVITLDRQATKGEVVSHIASDNVLGGKIAGDYIAKKAGEGAKVIELQGIAGTSAARERGEGFQQAVAAHKFNVLASQPADFDRIKGLNVMQNLLTAHPDVQAVFAQNDEMALGALRALQTAGKSDVMVVGFDGTPDGEKAVNDGKLAATIAQLPDQIGAKGVETADKVLKGEKVQAKYPVDLKLVVKQ
modifications: C-terminal … tag
Tm ([3]; summary line, quantified graphically): 53 ± 1 ^c °C
~kclose at Tm ([3]; Δt 300 s, [ABD] 100 μM): < 2 × 10^-2 ^e s^-1
~kclose at Tm ([3]; Δt 300 s, [ABD] 200 μM): < 2 × 10^-2 ^e s^-1
~kclose at Tm ([3]; Δt 300 s, [ABD] 400 μM): < 2 × 10^-2 ^e s^-1
Tm ([3]; Δt 300 s, [ABD] 400 μM, quantified graphically (non-EX2)): 53 ± 1 ^c °C
~kclose at Tm ([3]; Δt 300 s, [ABD] 600 μM): < 2 × 10^-2 ^e s^-1
Tm ([3]; Δt 300 s, [ABD] 600 μM, quantified graphically (non-EX2)): 53 ± 1 ^c °C
~kclose at Tm ([3]; Δt 300 s, [ABD] 800 μM): < 2 × 10^-2 ^e s^-1
Tm ([3]; Δt 300 s, [ABD] 800 μM, quantified graphically (non-EX2)): 53 ± 1 ^c °C
~kclose at Tm ([3]; Δt 300 s, [ABD] 1200 μM): < 2 × 10^-2 ^e s^-1
Tm ([3]; Δt 300 s, [ABD] 1200 μM, quantified graphically (non-EX2)): 53 ± 1 ^c °C
apparent Tm [4]: 53 ± 1 °C

B2: RBP.A188C: E. coli ribose-binding protein variant engineered to contain a single, buried cysteine (A188C), C-terminal … tag (protein, UniProt P02925 26-296, looked up, variant A188C)
Ribose import binding protein …: KDTIALVVSTLNNPFFVSLKDGAQKEADKLGYNLVVLDSQNNPAKELANVQDLTVRGTKILLINPTDSDAVGNAVKMANQANIPVITLDRQATKGEVVSHIASDNVLGGKIAGDYIAKKAGEGAKVIELQGIAGTSAARERGEGFQQAVAAHKFNVLASQPADFDRIKGLNVMQNLLTAHPDVQAVFCQNDEMALGALRALQTAGKSDVMVVGFDGTPDGEKAVNDGKLAATIAQLPDQIGAKGVETADKVLKGEKVQAKYPVDLKLVVKQ
modifications: C-terminal … tag
Ea/R ([3]; average value): -8140 ^a K
Tm ([3]; Δt 300 s, [ABD] 200 μM): 56 ± 1 °C
Ea/R ([3]; Δt 300 s, [ABD] 200 μM, pH 7): -8163 ± 6 K
Ea/R ([3]; Δt 300 s, [ABD] 400 μM, pH 7): -8110 ± 14 K
Tm [3, 6]: 56 ± 1 ^f °C
ΔHm [3, 6]: 123 ± 16 ^f kcal/mol and 112 ± 5 ^f kcal/mol
ΔHm ([3]; Δt 300 s, [ABD] 800 μM, ΔCp fixed at 3): 121 ± 4 kcal/mol
~kclose at Tm ([3]; Δt 300 s, [ABD] 1600 μM): ~0.04 s⁻¹
ΔHm ([3]; Δt 300 s, [ABD] 1600 μM, ΔCp fixed at 3): 117 ± 8 kcal/mol
Tm ([3]; Δt 600 s, [ABD] 200 μM): 56 ± 1 °C
Tm ([3]; Δt 600 s, [ABD] 400 μM): 56 ± 1 °C
ΔHm ([3]; Δt 600 s, [ABD] 800 μM, ΔCp fixed at 3): 128 ± 3 kcal/mol
Tm ([3]; Δt 600 s, [ABD] 1200 μM): 58 ± 1 °C
~kclose at Tm ([3]; Δt 600 s, [ABD] 1200 μM): ~0.04 s⁻¹
ΔHm ([3]; Δt 600 s, [ABD] 1200 μM, ΔCp fixed at 3): 125 ± 5 kcal/mol
Tm ([3]; Δt 600 s, [ABD] 1600 μM): 58 ± 1 °C
~kclose at Tm ([3]; Δt 600 s, [ABD] 1600 μM): ~0.04 s⁻¹
ΔHm ([3]; Δt 600 s, [ABD] 1600 μM, ΔCp fixed at 3): 121 ± 4 kcal/mol
apparent Tm [4]: 56 ± 1 °C
Δ^apoGU ([5]; 46 °C): 3.7 kcal/mol
Δ^apoGU ([5]; 48 °C): 3.0 kcal/mol
Δ^apoGU ([5]; 50 °C): 2.3 kcal/mol
Δ^apoGU ([5]; 52 °C): 1.6 kcal/mol
Δ^apoGU ([5]; 54 °C): 0.9 kcal/mol
Δ^apoGU ([5]; 56 °C): 0.1 kcal/mol
Tm [5, 7]: 57 ± 1 °C
ΔHm [5, 7]: 138 ± 1 kcal/mol
Tm [5, 8]: 59 ± 1 °C
ΔHm [5, 8]: 160 ± 8 kcal/mol
Kd ([5]; 46 °C): 1200 nM
Kd ([5]; 48 °C): 1400 nM
Kd ([5]; 50 °C): 1700 nM
Kd ([5]; 52 °C): 2000 nM
Kd ([5]; 54 °C): 2300 nM
Kd ([5]; 56 °C): 2700 nM
